Results as given in ChEMBL document CHEMBL5329156, “Discovery and development of novel substituted monohydrazides as potent antifungal agents” (RSC Med Chem, 2023).
Active and inactive are the calls of the source.

Columns and labels:
Candida albicans [1] = assay: Antifungal activity against Candida albicans ATCC 10231 assessed as fungal growth inhibition by double dilution method; format: functional
How it was run: (§1)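 Broth microdilution after CLSI M27-A3/M38-A2 with minor changes. Single colony grown overnight in YPD at 35 °C, 200 rpm. Compound final range 0.06-31.3 µg/mL; incubated 48 h at 35 °C.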

Candida albicans [2] = assay: Antifungal activity against Candida albicans ATCC 64124 assessed as fungal growth inhibition by double dilution method; format: functional
How it was run: (§2)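 Broth microdilution after CLSI M27-A3/M38-A2 with minor modifications. A single colony was grown overnight in YPD at 35 °C with shaking at 200 rpm. Cells were mixed 1:1 with compound (final 0.06-31.3 µg/mL, from DMSO stocks) and incubated 48 h at 35 °C.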

Candida albicans [3] = assay: Antifungal activity against itraconazole/fluconazole susceptible Candida albicans ATCC MYA-2876 assessed as fungal growth inhibition by double dilution method; format: functional; how it was run: as §2
Candida albicans [4] = assay: Antifungal activity against itraconazole/fluconazole resistant Candida albicans ATCC 90819 assessed as fungal growth inhibition by double dilution method; format: functional; how it was run: as §2
Candida albicans [5] = assay: Antifungal activity against itraconazole/fluconazole susceptible Candida albicans ATCC MYA-2310 assessed as fungal growth inhibition by double dilution method; format: functional; how it was run: as §2
Candida albicans [6] = assay: Antifungal activity against itraconazole/fluconazole resistant Candida albicans ATCC MYA-1237 assessed as fungal growth inhibition by double dilution method; format: functional; how it was run: as §2
Candida albicans [7] = assay: Antifungal activity against itraconazole/fluconazole resistant Candida albicans ATCC MYA-1003 assessed as fungal growth inhibition by double dilution method; format: functional; how it was run: as §2
Nakaseomyces glabratus [8] = assay: Antifungal activity against Candida glabrata ATCC 2001 assessed as fungal growth inhibition by double dilution method; format: functional; how it was run: as §1
Pichia kudriavzevii [9] = assay: Antifungal activity against Pichia kudriavzevii ATCC 6258 assessed as fungal growth inhibition by double dilution method; format: functional; how it was run: as §1
Nakaseomyces glabratus [10] = assay: Antifungal activity against Candida glabrata ATCC 22019 assessed as fungal growth inhibition by double dilution method; format: functional; how it was run: as §1
[Candida] auris [11] = Antifungal activity against Candida auris AR Bank # 0384 assessed as fungal growth inhibition by double dilution method; format: functional; settings: Candidozyma auris; how it was run: as §1
[Candida] auris [12] = Antifungal activity against Candida auris AR Bank # 0390 assessed as fungal growth inhibition by double dilution method; format: functional; settings: Candidozyma auris; how it was run: as §1
Cryptococcus neoformans = assay: Antifungal activity against Cryptococcus neoformans ATCC MYA-895 assessed as fungal growth inhibition by double dilution method; format: functional; how it was run: as §1
Aspergillus terreus = assay: Antifungal activity against Aspergillus terreus ATCC MYA-3633 assessed as fungal growth inhibition by double dilution method; format: functional
Aspergillus fumigatus [13] = assay: Antifungal activity against Aspergillus fumigatus NRRL 163 assessed as fungal growth inhibition by double dilution method; format: functional
Aspergillus flavus = assay: Antifungal activity against Aspergillus flavus ATCC MYA-3631 assessed as fungal growth inhibition by double dilution method; format: functional
Aspergillus nidulans = assay: Antifungal activity against Aspergillus nidulans ATCC 38163 assessed as fungal growth inhibition by double dilution method; format: functional
Aspergillus fumigatus [14] = assay: Antifungal activity against Aspergillus fumigatus NRRL 5109 assessed as fungal growth inhibition by double dilution method; format: functional
Aspergillus fumigatus [15] = assay: Antifungal activity against Aspergillus fumigatus NRRL 6113 assessed as fungal growth inhibition by double dilution method; format: functional
[Candida] auris [16] = Antifungal activity against Candida auris AR Bank # 381 assessed as fungal growth inhibition by double dilution method; format: functional; settings: Candidozyma auris; how it was run: as §1
[Candida] auris [17] = Antifungal activity against Candida auris AR Bank # 382 assessed as fungal growth inhibition by double dilution method; format: functional; settings: Candidozyma auris; how it was run: as §1
[Candida] auris [18] = Antifungal activity against Candida auris AR Bank # 383 assessed as fungal growth inhibition by double dilution method; format: functional; settings: Candidozyma auris; how it was run: as §1
[Candida] auris [19] = Antifungal activity against Candida auris AR Bank # 384 assessed as fungal growth inhibition by double dilution method; format: functional; settings: Candidozyma auris; how it was run: as §1
[Candida] auris [20] = Antifungal activity against Candida auris AR Bank # 385 assessed as fungal growth inhibition by double dilution method; format: functional; settings: Candidozyma auris; how it was run: as §1
[Candida] auris [21] = Antifungal activity against Candida auris AR Bank # 386 assessed as fungal growth inhibition by double dilution method; format: functional; settings: Candidozyma auris; how it was run: as §1
[Candida] auris [22] = Antifungal activity against Candida auris AR Bank # 387 assessed as fungal growth inhibition by double dilution method; format: functional; settings: Candidozyma auris; how it was run: as §1
[Candida] auris [23] = Antifungal activity against Candida auris AR Bank # 388 assessed as fungal growth inhibition by double dilution method; format: functional; settings: Candidozyma auris; how it was run: as §1
[Candida] auris [24] = Antifungal activity against Candida auris AR Bank # 389 assessed as fungal growth inhibition by double dilution method; format: functional; settings: Candidozyma auris; how it was run: as §1
[Candida] auris [25] = Antifungal activity against Candida auris AR Bank # 390 assessed as fungal growth inhibition by double dilution method; format: functional; settings: Candidozyma auris; how it was run: as §1
Candida duobushaemulonii [26] = assay: Antifungal activity against Candida duobushaemulonii AR Bank # 391 assessed as fungal growth inhibition by double dilution method; format: functional; settings: Candidozyma duobushaemuli; how it was run: as §1
Candida duobushaemulonii [27] = assay: Antifungal activity against Candida duobushaemulonii AR Bank # 392 assessed as fungal growth inhibition by double dilution method; format: functional; settings: Candidozyma duobushaemuli; how it was run: as §1
[Candida] haemuloni [28] = Antifungal activity against Candida haemulonii AR Bank # 393 assessed as fungal growth inhibition by double dilution method; format: functional; settings: Candidozyma haemuli; how it was run: as §1
Candida duobushaemulonii [29] = assay: Antifungal activity against Candida duobushaemulonii AR Bank # 394 assessed as fungal growth inhibition by double dilution method; format: functional; settings: Candidozyma duobushaemuli; how it was run: as §1
[Candida] haemuloni [30] = Antifungal activity against Candida haemulonii AR Bank # 395 assessed as fungal growth inhibition by double dilution method; format: functional; settings: Candidozyma haemuli; how it was run: as §1
Kodamaea ohmeri = assay: Antifungal activity against Kodamaea ohmeri AR Bank # 396 assessed as fungal growth inhibition by double dilution method; format: functional; how it was run: as §1
Pichia kudriavzevii [31] = assay: Antifungal activity against Pichia kudriavzevii AR Bank # 397 assessed as fungal growth inhibition by double dilution method; format: functional; how it was run: as §1
Clavispora lusitaniae = assay: Antifungal activity against Clavispora lusitaniae AR Bank # 398 assessed as fungal growth inhibition by double dilution method; format: functional; how it was run: as §1
Saccharomyces cerevisiae [32] = assay: Antifungal activity against Saccharomyces cerevisiae AR Bank # 399 assessed as fungal growth inhibition by double dilution method; format: functional; how it was run: as §1
Saccharomyces cerevisiae [33] = assay: Antifungal activity against Saccharomyces cerevisiae AR Bank # 400 assessed as fungal growth inhibition by double dilution method; format: functional; how it was run: as §1
J774.A1 = assay: Cytotoxicity against J774A.1 cells assessed as reduction in cell viability at 31.3 microg/ml; format: toxicity, cell-based; settings: mouse, dose 31.3 µg/ml
How it was run: (§3)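 Cells in DMEM with 10% FBS and 1% Pen/Strep, seeded at 10,000 cells/well and held overnight at 37 °C, 5% CO2. Compounds added at final 31.3-0.12 µg/mL (0.05% DMSO vehicle) for 24 h. Resazurin then added for 6 h; fluorescence read at ex 560/em 590. Triton X-100 1% as positive control; values normalized to vehicle. Run in quadruplicate.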

HEK293 = assay: Cytotoxicity against human HEK-293 cells assessed as reduction in cell viability at 31.3 microg/ml; format: toxicity, cell-based; settings: dose 31.3 µg/ml; how it was run: as §3
HepG2 = assay: Cytotoxicity against human HepG2 cells assessed as reduction in cell viability upto 31.3 microg/ml; format: toxicity, cell-based; settings: dose < 31.3 µg/ml; how it was run: as §3
Candida albicans [34] = assay: Antibiofilm activity against Candida albicans ATCC 10231 assessed as reduction in biofilm production at 1.96 to 3.9 microg/ml by biofilm formation assay; format: functional, organism-based; settings: dose 1.96-3.9 µg/ml

O=C(NNc1ccc(F)cc1F)c1cnccn1
0.98 µg/mL: MIC (Candida albicans [2]) | MIC (Candida albicans [3]) | MIC (Candida albicans [4]) | MIC (Nakaseomyces glabratus [8]) | MIC ([Candida] auris [12]) | MIC (Aspergillus terreus) | MIC ([Candida] auris [18]) | MIC ([Candida] auris [20]) | MIC ([Candida] auris [25]) | MIC (Kodamaea ohmeri)
0.49 µg/mL: MIC (Candida albicans [6]) | MIC (Candida albicans [7]) | MIC (Aspergillus nidulans) | MIC ([Candida] auris [21]) | MIC ([Candida] auris [22]) | MIC ([Candida] auris [23]) | MIC ([Candida] auris [24]) | MIC (Candida duobushaemulonii [26])
1.95 µg/mL: MIC ([Candida] auris [17]) | MIC ([Candida] haemuloni [30]) | MIC (Pichia kudriavzevii [31]) | MIC (Saccharomyces cerevisiae [33])
3.9 µg/mL: MIC (Candida albicans [5]) | MIC (Nakaseomyces glabratus [10]) | MIC ([Candida] auris [11]) | MIC ([Candida] auris [16]) | MIC ([Candida] auris [19]) | MIC (Clavispora lusitaniae)
0.24 µg/mL: MIC (Candida albicans [1]) | MIC (Pichia kudriavzevii [9]) | MIC (Cryptococcus neoformans) | MIC (Candida duobushaemulonii [27]) | MIC ([Candida] haemuloni [28])
7.8 µg/mL: MIC (Aspergillus flavus) | MIC (Candida duobushaemulonii [29]) | MIC (Saccharomyces cerevisiae [32])
> 31.3 µg/mL: MIC (Aspergillus fumigatus [13]) | MIC (Aspergillus fumigatus [14]) | MIC (Aspergillus fumigatus [15])
Non-Toxic: Activity (J774.A1) | Activity (HEK293) | Activity (HepG2)

COc1cccc(NNC(=O)c2cnccn2)c1
7.8 µg/mL: MIC (Nakaseomyces glabratus [8]) | MIC (Aspergillus fumigatus [14]) | MIC ([Candida] auris [20]) | MIC (Saccharomyces cerevisiae [32])
15.6 µg/mL: MIC (Aspergillus fumigatus [13])
0.49 µg/mL: MIC (Candida albicans [1]) | MIC (Pichia kudriavzevii [9]) | MIC (Cryptococcus neoformans) | MIC ([Candida] auris [21]) | MIC ([Candida] haemuloni [28]) | MIC ([Candida] haemuloni [30]) | MIC (Kodamaea ohmeri) | MIC (Pichia kudriavzevii [31])
1.95 µg/mL: MIC (Candida albicans [3]) | MIC (Candida albicans [4]) | MIC (Candida albicans [5]) | MIC (Candida albicans [6]) | MIC (Nakaseomyces glabratus [10]) | MIC ([Candida] auris [11]) | MIC (Aspergillus terreus) | MIC (Aspergillus nidulans) | MIC ([Candida] auris [16]) | MIC ([Candida] auris [18]) | MIC ([Candida] auris [19]) | MIC (Candida duobushaemulonii [29]) | MIC (Clavispora lusitaniae)
> 31.3 µg/mL: MIC (Aspergillus flavus) | MIC (Aspergillus fumigatus [15])
0.98 µg/mL: MIC (Candida albicans [2]) | MIC (Candida albicans [7]) | MIC ([Candida] auris [12]) | MIC ([Candida] auris [17]) | MIC ([Candida] auris [22]) | MIC ([Candida] auris [24]) | MIC ([Candida] auris [25]) | MIC (Candida duobushaemulonii [27])
3.9 µg/mL: MIC ([Candida] auris [23]) | MIC (Candida duobushaemulonii [26]) | MIC (Saccharomyces cerevisiae [33])
Non-Toxic: Activity (J774.A1) | Activity (HEK293) | Activity (HepG2)

O=C(NNc1ccc(F)cc1F)c1ccccn1
1.95 µg/mL: MIC (Candida albicans [2]) | MIC (Nakaseomyces glabratus [10]) | MIC (Clavispora lusitaniae)
0.98 µg/mL: MIC (Candida albicans [3]) | MIC (Candida albicans [4]) | MIC (Nakaseomyces glabratus [8]) | MIC (Aspergillus terreus) | MIC (Kodamaea ohmeri)
0.49 µg/mL: MIC (Candida albicans [6]) | MIC (Candida albicans [7]) | MIC (Pichia kudriavzevii [9]) | MIC ([Candida] auris [11]) | MIC (Aspergillus nidulans) | MIC ([Candida] auris [16]) | MIC ([Candida] auris [17]) | MIC ([Candida] auris [18]) | MIC ([Candida] auris [19]) | MIC ([Candida] auris [20]) | MIC ([Candida] auris [21]) | MIC (Candida duobushaemulonii [27]) | MIC ([Candida] haemuloni [28]) | MIC (Saccharomyces cerevisiae [32]) | MIC (Saccharomyces cerevisiae [33])
inactive: Activity (Candida albicans [34])
0.12 µg/mL: MIC (Candida albicans [1]) | MIC ([Candida] auris [12]) | MIC ([Candida] auris [22]) | MIC ([Candida] auris [23]) | MIC ([Candida] auris [25]) | MIC (Candida duobushaemulonii [26])
≤ 0.06 µg/mL: MIC (Pichia kudriavzevii [31])
15.6 µg/mL: MIC (Aspergillus flavus) | MIC (Aspergillus fumigatus [14])
Non-Toxic: Activity (J774.A1) | Activity (HEK293) | Activity (HepG2)
3.9 µg/mL: MIC (Candida duobushaemulonii [29])
0.24 µg/mL: MIC (Cryptococcus neoformans) | MIC ([Candida] auris [24]) | MIC ([Candida] haemuloni [30])
31.3 µg/mL: MIC (Candida albicans [5]) | MIC (Aspergillus fumigatus [15])
> 31.3 µg/mL: MIC (Aspergillus fumigatus [13])
